Shown is part of a subset that was picked to be rich in hits.
T cruzi HTS = inhibitors of intracellular Trypanosoma cruzi; intracellular Trypanosoma cruzi in host cells, plate reader; activity score (inhibition), % at 5.01 µM; actives 4.9% (n = 22,000); AID 651903; in the data active = activity score above about 55%;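 note: parasites and compound incubated about four days before reading; 0% = median of neutral control wells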
YB-1 expr inh = YB-1 expression inhibition; delta delta Cp (YB-1 minus CDIP) (test concentration not listed); actives 0.37% (n = 30,000); U2OS, qRT-PCR YB-1 vs CDIP delta delta Cp, 16 h; stronger effect = higher value; zero = DMSO, each unit about twofold;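 active = delta delta Cp rounded down to an integer at or above 3, about 3 SD of DMSO wells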;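 note: higher means less YB-1 transcript or more CDIP transcript relative to DMSO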
INS-1E ATP HTS = rescue of cytokine-induced death in INS-1E beta cells. INS-1E cytokine-induced death, ATP luminescence, 48 h; normalised: neutral wells 0, positive control 100. protection from cytokine-induced ATP loss, % at 10 µM. actives 0.1% (n = 20,000);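 active = mean replicate protection from cytokine-induced ATP loss at least 50% and at least 75% of replicates each reaching 50%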
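Test system: INS-1E rat cells | Quantity: 8000 cells per well | Medium: Phenol-red-free RPMI with 5% fetal bovine serum | Reagent: Cytokine cocktail of IFN-γ, TNF-α and IL-1β | Doses: One compound concentration, pin transfer | Timing: 48 h co-treatment, 10 min post-lysis read | Technique: Luminescent ATP assay (CellTiter-Glo)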
An asterisk follows results filed as active; u = inconclusive; x = no result given.

SMILES	T cruzi HTS	YB-1 expr inh	INS-1E ATP HTS
COc1ccc(NC(=O)Nc2ccc3c(c2)C(=O)N([C@H](C)CO)C[C@H](C)[C@H](CN(C)Cc2ccncc2)OCCCC[C@@H](C)O3)cc1	-4	-0.025	2
C[C@H]1CN([C@@H](C)CO)C(=O)c2cccc(NC(=O)c3nc4ccccc4s3)c2O[C@H]1CN(C)S(=O)(=O)c1ccc(F)cc1	74*	-0.02	-31
CN(C)Cc1ccc(C(=O)Oc2ccc(C(C)(C)C)cc2)cc1	x	-0.42	x
CC(C)(C)C(=O)OC[C@H]1O[C@@H](n2cnc3c(N)ncnc32)C[C@@H]1OC(=O)C(C)(C)C	x	8.3*	x
C[C@H](CO)N1C[C@H](C)[C@H](CN(C)Cc2ccc(-c3ccccc3)cc2)Oc2c(NC(=O)c3nc4ccccc4s3)cccc2C1=O	60*	-0.27	-42
COc1ccc(CN(C)C[C@@H]2OCCCC[C@@H](C)Oc3ccc(NC(=O)Nc4ccc(C(F)(F)F)cc4)cc3C(=O)N([C@H](C)CO)C[C@@H]2C)cc1	63*	0.037	-32
C[C@H]1CN([C@@H](C)CO)C(=O)c2cc(NC(=O)Cc3cn(C)c4ccccc34)ccc2O[C@H]1CN(C)S(=O)(=O)c1ccc(Cl)cc1	67*	-0.0078	1
C[C@H]1CN([C@@H](C)CO)C(=O)c2cccc(NC(=O)Nc3ccc(F)cc3)c2O[C@@H]1CN(C)C(=O)Nc1ccc(C(F)(F)F)cc1	-1	0.2	1
C[C@@H]1CN([C@H](C)CO)C(=O)Cc2cc(NC(=O)Nc3cccc4ccccc34)ccc2O[C@H]1CN(C)CC1CCCCC1	68*	-0.36	1
N#CC1(NC(=O)c2cc3ccccc3oc2=O)CCCCC1	x	-0.34	x
C[C@H](CO)N1C[C@H](C)[C@H](CN(C)C(=O)Nc2ccccc2)Oc2c(NC(=O)c3ccncc3)cccc2C1=O	78*	-0.4	8
C[C@@H]1CN([C@H](C)CO)C(=O)c2cc(NC(=O)Nc3cccc4ccccc34)ccc2O[C@H]1CN(C)Cc1ccc(Oc2ccccc2)cc1	53	0.03	x
CC(=O)NCCOc1c(C)cccc1C	x	-0.28	x
C[C@@H]1CCCCO[C@@H](CN(C)Cc2ccc3c(c2)OCO3)[C@@H](C)CN([C@H](C)CO)C(=O)c2cc(NC(=O)Nc3ccc(C(F)(F)F)cc3)ccc2O1	65*	0.066	-16
C[C@H](CO)N1C[C@H](C)[C@H](CN(C)Cc2ccc(C(=O)Nc3ccccc3N)cc2)Oc2ccc(NC(=O)CCC(F)(F)F)cc2CC1=O	53	-0.5	29
C[C@@H]1CCCCO[C@H](CN(C)Cc2ccc3c(c2)OCO3)[C@@H](C)CN([C@H](C)CO)C(=O)c2cc(NC(=O)Nc3cccc4ccccc34)ccc2O1	41	0.051	-21
C[C@@H]1CN([C@@H](C)CO)C(=O)c2cccc(NC(=O)Nc3ccc(C(F)(F)F)cc3)c2O[C@@H]1CN(C)Cc1ccc(C(F)(F)F)cc1	81*	-0.15	-88
CC(C)NC(=O)N(C)C[C@H]1OCCCC[C@@H](C)Oc2ccc(NC(=O)Nc3ccc(C(F)(F)F)cc3)cc2C(=O)N([C@H](C)CO)C[C@@H]1C	23	0.26	-14
COc1ccc(CN(C)C[C@@H]2Oc3c(NC(=O)c4nc5ccccc5s4)cccc3C(=O)N([C@@H](C)CO)C[C@H]2C)cc1	47	0.13	-15
Cc1ccccc1/C=N/NC(=O)CCCCCCC(=O)Nc1ccccc1O	5	-0.37	1
CCCC(O)C#Cc1cnc2c(c1)C(=O)N([C@H](C)CO)C[C@H](C)[C@H](CN(C)S(=O)(=O)c1cccs1)O2 (some centres undefined)	12	0.064	x
Cn1c(/C=C/C=C/N2CCCC2)nc2ccccc2c1=O	x	-0.41	x
COc1cc(-c2c(C#N)c(SCC#N)nc(N)c2C(=O)OC(C)C)cc(OC)c1OC	x	-0.08	x
c1ccc2[nH]c(-c3nc4ccccc4s3)nc2c1	x	0.48	x
COc1ccc(S(=O)(=O)N(C)C[C@H]2Oc3ccc(NC(=O)Nc4ccc(F)cc4)cc3C(=O)N([C@@H](C)CO)C[C@H]2C)cc1	19	0.12	-13
SMILES	T cruzi HTS	YB-1 expr inh	INS-1E ATP HTS
O=S(=O)(c1ccccc1)c1ccc(S(=O)(=O)N2CCCCC2)s1	x	0.4	x
C[C@@H]1CN([C@H](C)CO)C(=O)c2cc(NC(=O)NC3CCCCC3)ccc2O[C@@H]1CN(C)Cc1ccc2c(c1)OCO2	-16	-0.34	1
COCCOC(=O)N1C(=O)[C@@]2(c3cc(C#CCC(C(=O)OC)C(=O)OC)ccc31)[C@H](c1ccccc1OCCO)N1[C@H](c3ccccc3)[C@H](c3ccccc3)OC(=O)[C@H]1[C@@H]2C(N)=O	x	0.25	x
C[C@@H]1CN([C@H](C)CO)C(=O)c2cccc(NC(=O)c3nc4ccccc4s3)c2O[C@@H]1CN(C)Cc1ccccc1	23	0.11	-56
C[C@@H]1CN([C@@H](C)CO)C(=O)c2cccc(NC(=O)C3CCCCC3)c2O[C@H]1CN(C)Cc1ccc(C(F)(F)F)cc1	75*	-0.28	-27
CCOC(=O)c1c(CSc2nc(C)ccc2C#N)oc2ccc(OC(C)=O)cc12	x	-0.55	x
CCOC(=O)c1c(CNc2cccc(C(N)=O)c2)n(C)c2cc(Br)c(OC(C)=O)cc12	x	0.64	x
C[C@@H]1CN([C@@H](C)CO)C(=O)c2cccc(NC(=O)c3ccncc3)c2O[C@@H]1CN(C)Cc1ccc(C(=O)O)cc1	-14	0.013	5
Cc1ccc2c(c1)c1c(n2CCc2ccncc2)CCN(C)C1	x	-1.7	x
Cc1ccsc1/C=N\NC(=O)CCCCCC(=O)NO	3	-0.17	118*
C[C@H]1CN([C@@H](C)CO)C(=O)Cc2cc(NC(=O)Nc3cccc4ccccc34)ccc2O[C@@H]1CN(C)CC1CC1	-10	0.18	15
C[C@@H]1CN([C@@H](C)CO)C(=O)CCCn2nncc2CO[C@H]1CN(C)S(=O)(=O)c1ccc(Oc2ccccc2)cc1	8	-0.039	x
CC/C=C\C=C1\C(=O)C=CC1CCCCCCCC(=O)O (centres undefined)	x	0.029	x
COc1cccc(S(=O)(=O)N(C)C[C@@H]2Oc3ncc(C#Cc4cccc(F)c4)cc3C(=O)N([C@H](C)CO)C[C@@H]2C)c1	65*	0.33	x
Cc1ccc(S(=O)(=O)Nc2ccc3c(c2)CC(=O)N([C@H](C)CO)C[C@H](C)[C@H](CN(C)Cc2ccc4c(c2)OCO4)O3)cc1	20	0.13	-13
C[C@H](CO)N1C[C@H](C)[C@@H](CN(C)Cc2ccc(Oc3ccccc3)cc2)Oc2c(NC(=O)C3CC3)cccc2C1=O	48	-0.089	-25
C=Cc1cncc2c(=O)n3c(cc12)-c1[nH]c2ccccc2c1CC3	x	0.0018	x
COc1cc(Cl)c(/C=N\NC(=O)CCCCC(=O)NO)c(Cl)c1OC	18	-0.5	68*
C[C@@H]1CN([C@H](C)CO)C(=O)Cc2cc(NC(=O)Nc3cccc4ccccc34)ccc2O[C@@H]1CN(C)Cc1ccc(-c2ccccc2)cc1	u	-0.1	-2
O=C(CCCCCC(=O)N/N=C/c1c[nH]c2ccccc12)NO	-1	-0.75	91*
C[C@@H]1CN([C@H](C)CO)C(=O)c2cccc(NC(=O)C3CCCCC3)c2O[C@@H]1CN(C)Cc1ccc(-c2ccccc2)cc1	46	-0.52	-65
